From ChEMBL document CHEMBL3576866, “Discovery of a Cyclic Boronic Acid β-Lactamase Inhibitor (RPX7009) with Utility vs Class A Serine Carbapenemases” (J Med Chem, 2015)
Converted amounts (≈) assume the structure as drawn. The source made the active and inactive calls. The calls are words filed in the database; no cut-off is given here.

How the values were obtained:
Klebsiella pneumoniae [1] = assay: Antibacterial activity against Klebsiella pneumoniae KP1082 expressing KPC2/SHV-1 by broth microdilution method; format: functional
Klebsiella pneumoniae [2] = assay: Antibacterial activity against Klebsiella pneumoniae KP1008 expressing KPC2 by broth microdilution method; format: functional
Klebsiella oxytoca [3] = assay: Antibacterial activity against Klebsiella oxytoca KX1019 expressing KPC2/OXA2 by broth microdilution method; format: functional
Klebsiella oxytoca [4] = assay: Antibacterial activity against Klebsiella oxytoca KX1017 expressing KPC2/OXA2/SHV30 by broth microdilution method; format: functional
Klebsiella pneumoniae [5] = assay: Antibacterial activity against Klebsiella pneumoniae KP1088 expressing KPC3/SHV-11/TEM-1 by broth microdilution method; format: functional
Klebsiella pneumoniae [6] = assay: Antibacterial activity against Klebsiella pneumoniae KP1084 expressing KPC3/SHV-11/TEM-1 by broth microdilution method; format: functional
Escherichia coli [7] = assay: microbe, parasite or virus in culture; conditions: EC1007
Klebsiella pneumoniae [8] = assay: Antibacterial activity against Klebsiella pneumoniae KP1087 expressing KPC2/CTX-M-15/SHV-11/TEM-1 by broth microdilution method; format: functional
Klebsiella pneumoniae [9] = assay: Antibacterial activity against Klebsiella pneumoniae KP1004 expressing KPC2/TEM1/SHV11 by broth microdilution method; format: functional
Klebsiella pneumoniae [10] = assay: Antibacterial activity against Klebsiella pneumoniae KP1083 expressing KPC3/SHV-1/TEM-1 by broth microdilution method; format: functional
Enterobacter cloacae = assay: Antibacterial activity against Enterobacter cloacae ECL1058 expressing KPC3/SHV-11/TEM-1 by broth microdilution method; format: functional
Klebsiella pneumoniae [11] = assay: microbe, parasite or virus in culture; conditions: KP1011
Escherichia coli [12] = assay: microbe, parasite or virus in culture; conditions: EC1008
Klebsiella aerogenes = assay: microbe, parasite or virus in culture; conditions: EA1028
Klebsiella pneumoniae [13] = assay: microbe, parasite or virus in culture; conditions: KP1005
Klebsiella pneumoniae [14] = assay: microbe, parasite or virus in culture; conditions: KP1010
Escherichia coli [15] = assay: microbe, parasite or virus in culture; conditions: EC1011
Escherichia coli [16] = assay: microbe, parasite or virus in culture; conditions: EC1009
Klebsiella oxytoca [17] = assay: microbe, parasite or virus in culture; conditions: KX1001
Klebsiella pneumoniae [18] = assay: microbe, parasite or virus in culture; conditions: KP1009
[19] = Competitive inhibition of Escherichia coli RTEM-1
[20] = Inhibition of Escherichia coli MV1183 TEM-1 using nitrocefin as substrate preincubated for 10 mins followed by substrate addition measured for 500 secs
Klebsiella pneumoniae [21] = assay: Antibacterial activity against Klebsiella pneumoniae KP1004 by broth microdilution method; format: functional, organism-based
[22] = target: Beta-lactamase (Klebsiella pneumoniae) (UniProt Q93LQ9); assay: Inhibition of Klebsiella pneumoniae KP1004 KPC 2 carbapenemase assessed as minimum concentration required to reduce biapenem MIC from […] ug/ml to 1 ug/mL by broth microdilution method
Klebsiella pneumoniae [23] = assay: Antibacterial activity against Klebsiella pneumoniae KP1074 in Swiss webster neutropenic mouse lung infection model assessed as change in log10 CFU in lung at 50 mg/kg, ip administered every 2 hrs starting at 2 hrs postinfection measured after 24 hrs relative to control; format: functional
Procedure, shortened: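 Swiss Webster mice made neutropenic with cyclophosphamide and infected intratracheally under isoflurane with KP1074. […] Lungs harvested 24 h after the start of treatment, homogenized and plated for CFU.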

[24] = Inhibition of Escherichia coli recombinant KPC-2 assessed as substrate nitrocefin degradation preincubated for 10 mins followed by substrate addition measured every 10 secs for 10 mins by spectrophotometric analysis
Procedure, shortened: (§1)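 β-Lactamases purified from overexpressing recombinant E. coli. Enzyme preincubated with inhibitor at varying concentrations for 10 min at room temperature in 50 mM Na phosphate pH 7.0, 0.1 mg/mL BSA. Then 50 μM nitrocefin (final) added and cleavage read at 490 nm every 10 s for 10 min. Ki derived by the Waley method.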

[25] = Inhibition of Escherichia coli recombinant CTX-M-15 assessed as substrate nitrocefin degradation preincubated for 10 mins followed by substrate addition measured every 10 secs for 10 mins by spectrophotometric analysis; procedure, shortened: as §1
[26] = Inhibition of Escherichia coli recombinant CMY-2 assessed as substrate nitrocefin degradation preincubated for 10 mins followed by substrate addition measured every 10 secs for 10 mins by spectrophotometric analysis; procedure, shortened: as §1
[27] = Inhibition of Escherichia coli recombinant P99 assessed as substrate nitrocefin degradation preincubated for 10 mins followed by substrate addition measured every 10 secs for 10 mins by spectrophotometric analysis; procedure, shortened: as §1
[28] = Inhibition of Escherichia coli recombinant TEM-10 assessed as substrate nitrocefin degradation preincubated for 10 mins followed by substrate addition measured every 10 secs for 10 mins by spectrophotometric analysis; procedure, shortened: as §1
[29] = Inhibition of Escherichia coli recombinant SHV-12 assessed as substrate nitrocefin degradation preincubated for 10 mins followed by substrate addition measured every 10 secs for 10 mins by spectrophotometric analysis; procedure, shortened: as §1
Klebsiella pneumoniae [30] = assay: Antibacterial activity against Klebsiella pneumoniae KP1074 in Swiss webster neutropenic mouse lung infection model assessed as change in log10 CFU in lung at 100 mg/kg, ip administered every 2 hrs starting at 2 hrs postinfection measured after 24 hrs relative to control; format: functional
Procedure, shortened: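 Neutropenic (cyclophosphamide) Swiss Webster mice infected intratracheally under isoflurane anesthesia with K. pneumoniae KP1074. […] Lungs removed 24 h after start of treatment, homogenized and plated for bacterial counts (CFU).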

Sequence of Beta-lactamase (Klebsiella pneumoniae) (Q93LQ9 as listed by the source): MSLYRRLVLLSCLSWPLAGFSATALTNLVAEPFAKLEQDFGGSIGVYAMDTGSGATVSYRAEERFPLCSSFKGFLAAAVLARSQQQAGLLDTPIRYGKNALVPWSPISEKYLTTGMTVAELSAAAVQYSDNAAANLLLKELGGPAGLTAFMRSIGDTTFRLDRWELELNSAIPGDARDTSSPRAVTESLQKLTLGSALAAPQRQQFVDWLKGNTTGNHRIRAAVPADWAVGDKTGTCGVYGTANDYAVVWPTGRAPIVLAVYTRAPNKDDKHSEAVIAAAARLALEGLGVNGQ

C[C@@H](O)[C@H]1C(=O)N2C(C(=O)O)=C(S[C@@H]3CN[C@H](C(=O)Nc4cccc(C(=O)O)c4)C3)[C@H](C)[C@H]12
MIC (Klebsiella pneumoniae [1]): 4 µg/mL (≈ 8.41 µM) | MIC (Klebsiella pneumoniae [2]): 8 µg/mL (≈ 16.8 µM) | MIC (Klebsiella oxytoca [3]): 16 µg/mL (≈ 33.6 µM) | MIC (Klebsiella oxytoca [4]): 16 µg/mL (≈ 33.6 µM) | MIC (Klebsiella pneumoniae [5]): 16 µg/mL (≈ 33.6 µM) | MIC (Klebsiella pneumoniae [6]): > 64 µg/mL | MIC (Escherichia coli [7]): 8 µg/mL (≈ 16.8 µM) | MIC (Klebsiella pneumoniae [8]): > 64 µg/mL | MIC (Klebsiella pneumoniae [9]): 32 µg/mL (≈ 67.3 µM) | MIC (Klebsiella pneumoniae [10]): 32 µg/mL (≈ 67.3 µM) | MIC (Enterobacter cloacae): 32 µg/mL (≈ 67.3 µM)

CO/N=C(\C(=O)N[C@@H]1C(=O)N2C(C(=O)[O-])=C(C[N+]3(C)CCCC3)CS[C@H]12)c1csc(N)n1
MIC (Klebsiella pneumoniae [11]): 64 µg/mL (≈ 133 µM) | MIC (Escherichia coli [12]): > 64 µg/mL | MIC (Klebsiella aerogenes): > 64 µg/mL | MIC (Klebsiella pneumoniae [13]): 64 µg/mL (≈ 133 µM) | MIC (Klebsiella pneumoniae [14]): 2 µg/mL (≈ 4.16 µM) | MIC (Escherichia coli [15]): 8 µg/mL (≈ 16.6 µM) | MIC (Escherichia coli [16]): 8 µg/mL (≈ 16.6 µM) | MIC (Klebsiella oxytoca [17]): 4 µg/mL (≈ 8.32 µM) | MIC (Klebsiella pneumoniae [18]): > 64 µg/mL

CC(=O)NC(Cc1cccc(C(=O)O)c1)B(O)O (stereo not drawn)
Ki [19]: 0.11 µM

O=C(Cc1ccccc1)NC(Cc1cccc(C(=O)O)c1)B(O)O (stereo not drawn)
Ki [20]: 0.006 µM

CC(=O)NC(Cc1cccc(C(=O)O)c1O)B(O)O (stereo not drawn)
Ki [20]: 0.013 µM

CC(=O)N[C@H]1CC[C@@H](CC(=O)O)OB1O
Activity (Klebsiella pneumoniae [21]): inactive | MEC [22]: 0.3 µg/mL

NCCSCC(=O)N[C@H]1CC[C@@H](CC(=O)O)OB1O
Activity (Klebsiella pneumoniae [21]): inactive | MEC [22]: 0.3 µg/mL

N[C@H](C(=O)N[C@H]1CC[C@@H](CC(=O)O)OB1O)c1ccccc1
Activity (Klebsiella pneumoniae [21]): inactive | MEC [22]: 0.3 µg/mL

Nc1cc(CC(=O)N[C@H]2CC[C@@H](CC(=O)O)OB2O)ccn1
Activity (Klebsiella pneumoniae [21]): inactive | MEC [22]: 0.04 µg/mL

Nc1nc(CC(=O)N[C@H]2CC[C@@H](CC(=O)O)OB2O)cs1
Activity (Klebsiella pneumoniae [21]): inactive | MEC [22]: 0.61 µg/mL

O=C(O)C[C@@H]1CC[C@H](NC(=O)C(O)c2ccccc2)B(O)O1 (stereo partly drawn)
Activity (Klebsiella pneumoniae [21]): inactive | MEC [22]: 0.61 µg/mL

O=C(O)C[C@@H]1CC[C@H](NC(=O)C2CC2)B(O)O1
Activity (Klebsiella pneumoniae [21]): inactive | MEC [22]: 0.15 µg/mL

O=C(O)C[C@@H]1CC[C@H](NC(=O)CCc2ccccc2)B(O)O1
Activity (Klebsiella pneumoniae [21]): inactive | MEC [22]: 0.3 µg/mL

O=C(O)C[C@@H]1CC[C@H](NC(=O)C[C@H]2CCCCN2)B(O)O1
Activity (Klebsiella pneumoniae [21]): inactive | MEC [22]: 0.15 µg/mL

O=C(O)C[C@@H]1CC[C@H](NC(=O)Cc2cccc(O)c2)B(O)O1
Activity (Klebsiella pneumoniae [21]): inactive | MEC [22]: 1.25 µg/mL

O=C(O)C[C@@H]1CC[C@H](NC(=O)Cc2ccccc2)B(O)O1
Activity (Klebsiella pneumoniae [21]): inactive | MEC [22]: 0.15 µg/mL

O=C(O)C[C@@H]1CC[C@H](NC(=O)Cc2ccccc2O)B(O)O1
Activity (Klebsiella pneumoniae [21]): inactive | MEC [22]: 0.16 µg/mL

O=C(O)C[C@@H]1CC[C@H](NC(=O)Cc2ccccn2)B(O)O1
Activity (Klebsiella pneumoniae [21]): inactive | MEC [22]: 0.15 µg/mL

O=C(O)C[C@@H]1CC[C@H](NC(=O)Cc2cccnc2)B(O)O1
Activity (Klebsiella pneumoniae [21]): inactive | MEC [22]: 0.15 µg/mL

O=C(O)C[C@@H]1CC[C@H](NC(=O)Cc2ccncc2)B(O)O1
Activity (Klebsiella pneumoniae [21]): inactive | MEC [22]: 0.15 µg/mL

O=C(O)C[C@@H]1CC[C@H](NC(=O)c2ccccc2)B(O)O1
Activity (Klebsiella pneumoniae [21]): inactive | MEC [22]: 0.3 µg/mL

CO/N=C(\C(=O)N[C@H]1CC[C@@H](CC(=O)O)OB1O)c1csc(N)n1 (stereo in doubt)
Activity (Klebsiella pneumoniae [21]): inactive | MEC [22]: 1.25 µg/mL

C[C@@H](O)[C@H]1C(=O)N2C(C(=O)[O-])=C(SC3Cn4cnc[n+]4C3)[C@H](C)[C@H]12 (stereo partly drawn) [BIAPENEM]
MIC (Klebsiella pneumoniae [1]): 4 µg/mL (≈ 11.4 µM) | MIC (Klebsiella pneumoniae [2]): 8 µg/mL (≈ 22.8 µM) | MIC (Klebsiella oxytoca [3]): 8 µg/mL (≈ 22.8 µM) | deltalog10CFU (Klebsiella pneumoniae [23]): 0.88 | MIC (Klebsiella oxytoca [4]): 4 µg/mL (≈ 11.4 µM) | MIC (Klebsiella pneumoniae [5]): 32 µg/mL (≈ 91.3 µM) | MIC (Klebsiella pneumoniae [6]): 64 µg/mL (≈ 183 µM) | MIC (Escherichia coli [7]): 8 µg/mL (≈ 22.8 µM) | MIC (Klebsiella pneumoniae [8]): 16 µg/mL (≈ 45.7 µM) | MIC (Klebsiella pneumoniae [9]): 8 µg/mL (≈ 22.8 µM) | MIC (Klebsiella pneumoniae [10]): 16 µg/mL (≈ 45.7 µM) | MIC (Enterobacter cloacae): 8 µg/mL (≈ 22.8 µM)

O=C(O)[C@H]1/C(=C/CO)O[C@@H]2CC(=O)N21 [CLAVULANIC ACID]
Ki [24]: 41.2 µM | Ki [25]: 0.027 µM | Ki [26]: 845 µM | Ki [27]: 1110 µM | Ki [28]: 0.02 µM | Ki [29]: ≤ 0.039 µM

C[C@@H](O)[C@H]1C(=O)N2C(C(=O)O)=C(SCCNC=N)C[C@H]12 [IMIPENEM ANHYDROUS]
MIC (Klebsiella pneumoniae [1]): 4 µg/mL (≈ 13.4 µM) | MIC (Klebsiella pneumoniae [2]): 4 µg/mL (≈ 13.4 µM) | MIC (Klebsiella oxytoca [3]): 4 µg/mL (≈ 13.4 µM) | MIC (Klebsiella oxytoca [4]): 8 µg/mL (≈ 26.7 µM) | MIC (Klebsiella pneumoniae [5]): 32 µg/mL (≈ 107 µM) | MIC (Klebsiella pneumoniae [6]): 64 µg/mL (≈ 214 µM) | MIC (Escherichia coli [7]): 8 µg/mL (≈ 26.7 µM) | MIC (Klebsiella pneumoniae [8]): 16 µg/mL (≈ 53.4 µM) | MIC (Klebsiella pneumoniae [9]): 8 µg/mL (≈ 26.7 µM) | MIC (Klebsiella pneumoniae [10]): 16 µg/mL (≈ 53.4 µM) | MIC (Enterobacter cloacae): 8 µg/mL (≈ 26.7 µM)

C[C@@H](O)[C@H]1C(=O)N2C(C(=O)O)=C(S[C@@H]3CN[C@H](C(=O)N(C)C)C3)[C@H](C)[C@H]12 [MEROPENEM]
MIC (Klebsiella pneumoniae [1]): 4 µg/mL (≈ 10.4 µM) | MIC (Klebsiella pneumoniae [2]): 4 µg/mL (≈ 10.4 µM) | MIC (Klebsiella oxytoca [3]): 4 µg/mL (≈ 10.4 µM) | MIC (Klebsiella oxytoca [4]): 4 µg/mL (≈ 10.4 µM) | MIC (Klebsiella pneumoniae [5]): 8 µg/mL (≈ 20.9 µM) | MIC (Klebsiella pneumoniae [6]): > 64 µg/mL | deltalog10CFU (Klebsiella pneumoniae [30]): 1.41 | MIC (Escherichia coli [7]): 4 µg/mL (≈ 10.4 µM) | MIC (Klebsiella pneumoniae [8]): 64 µg/mL (≈ 167 µM) | MIC (Klebsiella pneumoniae [9]): 8 µg/mL (≈ 20.9 µM) | MIC (Enterobacter cloacae): 8 µg/mL (≈ 20.9 µM)

C[C@]1(Cn2ccnn2)[C@H](C(=O)O)N2C(=O)C[C@H]2S1(=O)=O [TAZOBACTAM]
Ki [24]: 1.6 µM | Ki [25]: 0.001 µM | Ki [26]: 0.71 µM | Ki [27]: 1.1 µM | Ki [28]: 0.005 µM | Ki [29]: 0.0004 µM
